# Test results taken from ChEMBL document CHEMBL4130635, “2,4-Diaminoquinazolines as Dual Toll-like Receptor (TLR) 7/8 Modulators for the Treatment of Hepatitis B Virus” (J Med Chem, 2018).
# The source made the active and inactive calls. No cut-off for these calls is given here.
# Legend:
# Cynomolgus monkey [1] = assay: Activation of monocytes in cynomolgus monkey plasma assessed as upregulation of MCP1 levels at 30 mg/kg, po after 24 hrs by Luminex assay (reference value: 385 pg/ml); assay type: functional, Macaca fascicularis
# [2] = biological target: T1, Toll-like receptor 7 (Homo sapiens) (UniProt Q9NYK1); assay: Agonist activity at TLR7 in human PBMC assessed as suppression of HCV replicon replication in human HuH7 luc/neo cells harboring RNA encoding bicistronic expression construct comprising wild type HCV type 1b NS3-NS5B regions exposed to conditioned media from compound treated PBMCs after 24 hrs by luciferase reporter gene assay; assay type: cell-based
# T1 sequence (whole entry): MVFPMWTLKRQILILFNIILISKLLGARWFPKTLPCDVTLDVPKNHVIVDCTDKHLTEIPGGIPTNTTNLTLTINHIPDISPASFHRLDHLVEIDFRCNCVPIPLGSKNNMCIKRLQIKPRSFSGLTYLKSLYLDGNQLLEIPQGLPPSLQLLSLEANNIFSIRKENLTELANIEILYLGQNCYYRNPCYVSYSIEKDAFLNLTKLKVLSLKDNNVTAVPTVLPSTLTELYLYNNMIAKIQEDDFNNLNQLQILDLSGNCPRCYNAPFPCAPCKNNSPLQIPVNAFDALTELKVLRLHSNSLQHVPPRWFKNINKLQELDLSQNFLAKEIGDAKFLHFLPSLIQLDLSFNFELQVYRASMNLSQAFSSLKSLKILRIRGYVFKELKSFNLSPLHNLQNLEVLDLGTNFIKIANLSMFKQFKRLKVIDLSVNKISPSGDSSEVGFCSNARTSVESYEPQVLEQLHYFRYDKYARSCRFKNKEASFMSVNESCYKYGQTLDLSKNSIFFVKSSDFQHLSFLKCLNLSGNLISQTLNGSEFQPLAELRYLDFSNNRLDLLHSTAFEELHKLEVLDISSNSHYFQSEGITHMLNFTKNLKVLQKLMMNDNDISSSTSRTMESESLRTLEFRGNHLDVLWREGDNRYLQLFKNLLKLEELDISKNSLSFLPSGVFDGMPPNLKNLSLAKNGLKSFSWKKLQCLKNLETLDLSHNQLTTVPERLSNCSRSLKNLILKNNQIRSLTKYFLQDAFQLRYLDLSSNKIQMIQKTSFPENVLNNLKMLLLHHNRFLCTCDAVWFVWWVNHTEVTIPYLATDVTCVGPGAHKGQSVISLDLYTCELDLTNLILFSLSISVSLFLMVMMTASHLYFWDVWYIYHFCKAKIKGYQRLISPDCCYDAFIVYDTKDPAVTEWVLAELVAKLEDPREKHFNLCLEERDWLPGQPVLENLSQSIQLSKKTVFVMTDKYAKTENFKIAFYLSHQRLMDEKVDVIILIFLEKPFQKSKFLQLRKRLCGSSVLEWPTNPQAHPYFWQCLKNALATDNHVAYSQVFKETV
# In short: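 Human PBMCs were incubated with compound. Their medium was then transferred onto an HCV replicon system, so the antiviral read-out reflects interferon and cytokines the PBMCs induced. Values are reported as lowest effective concentration (LEC), averaged when determined in two or more independent experiments.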
# [3] = Intrinsic clearance in human liver microsomes assessed per mg protein at 1 uM up to 60 mins; assay type: ADME, microsome; settings: read-out: CLH
# Liver [4] = assay: Proinflammatory activity in C57BL/6J mouse liver assessed as IL-1beta levels at 3 mg/kg, po by multiplex assay; assay type: functional
# Cynomolgus monkey [5] = assay: Effect on cytokine profile in cynomolgus monkey plasma assessed as IP10 levels at 3 mg/kg, po after 24 hrs by Luminex assay (reference value: 18.5 pg/ml); assay type: functional, Macaca fascicularis
# In short: (§1)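 Healthy cynomolgus monkeys given single oral doses of 1, 3, 9 and 30 mg/kg, with a 2-week wash-out planned between doses. Systemic cytokine levels in plasma were sampled at 0.5, 1, 2, 4, 9 and 24 h postdose.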
# Cynomolgus monkey [6] = assay: Induction of ISG response in cynomolgus monkey plasma assessed as upregulation of Mx1 mRNA expression at 30 mg/kg, po after 24 hrs by Fluidigm RT-qPCR analysis (reference value: 1); assay type: functional, Macaca fascicularis
# In short: (§2)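 Cynomolgus monkeys, single oral doses of 1, 3, 9 and 30 mg/kg with a planned 2-week wash-out between doses. Systemic ISG (ISG15, Mx1, OAS1) mRNA was measured by Fluidigm RT-qPCR at 1, 2, 4, 8 and 24 h postdose.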
# [7] = biological target: T2, TLR7 and TLR8 (Homo sapiens) (UniProt Q9NYK1+Q9NR97); assay: Agonist activity at TLR7/8 in human PBMCs co-cultured with primary human hepatocytes infected with HBV genotype C for 12 days assessed as increase in VEGF levels up to 5 uM measured after 42 days
# [8] = biological target: T2, TLR7 and TLR8 (Homo sapiens); assay: Agonist activity at TLR7/8 in human PBMCs assessed as reduction in extracellular viral load in human hepatocytes infected with HBV genotype C for 12 days followed by exposure to conditioned supernatant from up to 5 uM compound treated PBMCs measured after 42 days; assay type: cell-based
# Cynomolgus monkey [9] = assay: Induction of ISG response in cynomolgus monkey plasma assessed as upregulation of Mx1 mRNA expression at 9 mg/kg, po after 24 hrs by Fluidigm RT-qPCR analysis (reference value: 1); assay type: functional, Macaca fascicularis; in short: as §2
# Cynomolgus monkey [10] = assay: Toxicity in cynomolgus monkey assessed as change in body weight up to 30 mg/kg, po; assay type: organism-based, Macaca fascicularis; settings: in vivo
# Plasma = assay: Effect on cytokine profile in C57BL/6J mouse plasma assessed as IFNgamma levels at 3 mg/kg, po by multiplex assay; assay type: functional, organism-based
# In short: (§3)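 Single oral gavage in 20% HP-β-CD to healthy C57BL/6 mice, groups of 15 at 0.3, 1, 3, 10 or 30 mg/kg. Three mice per group sacrificed at 0.5, 1, 2, 4 or 7 h. Plasma and liver cytokines by multiplex, maximum level reported, rounded to nearest multiple of 5.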
# Cynomolgus monkey [11] = assay: Effect on cytokine profile in cynomolgus monkey plasma assessed as IP10 levels at 30 mg/kg, po after 24 hrs by Luminex assay (reference value: 18.5 pg/ml); assay type: functional, Macaca fascicularis; in short: as §1
# [12] = Cytotoxicity against HEK293 cells assessed as reduction in cell viability after 6 hrs by ATP lite assay; assay type: cell-based; settings: human
# Cynomolgus monkey [13] = assay: Proinflammatory activity in cynomolgus monkey plasma assessed as TNFalpha levels at 3 mg/kg, po after 24 hrs by Luminex assay (reference value: 285 pg/ml); assay type: functional, Macaca fascicularis
# [14] = Cmax in Sprague-Dawley rat plasma at 10 mg/kg, po; assay type: ADME, organism-based; parameters: dose 10 mg/kg, route oral
# In short: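 Male Sprague-Dawley rats given 10 mg/kg po as a solution. Compound measured in portal vein, systemic plasma and liver. Cmax taken from concentration–time profiles.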
# Liver [15] = assay: Effect on cytokine profile in C57BL/6J mouse liver assessed as IL-12p70 levels at 3 mg/kg, po by multiplex assay (reference value: 5 pg/g); assay type: functional, organism-based; in short: as §3
# Cynomolgus monkey [16] = assay: Upregulation of Tlr7 expression in cynomolgus monkey plasma at 30 mg/kg, po after 24 hrs by Fluidigm RT-qPCR analysis (reference value: 1.8); assay type: functional, Macaca fascicularis
# TK6 = assay: Genotoxicity in human TK6 cells by in vitro micronuleus test; assay type: toxicity, cell-based
# In short: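 In vitro micronucleus test in TK-6 cells.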
# Liver [17] = assay: Effect on cytokine profile in C57BL/6J mouse liver assessed as IL-12p70 levels at 0.3 mg/kg, po by multiplex assay (reference value: 5 pg/g); assay type: functional, organism-based; in short: as §3
# Liver [18] = assay: Proinflammatory activity in C57BL/6J mouse liver assessed as IL-1beta levels at 30 mg/kg, po by multiplex assay; assay type: functional
compound,measurement,setting,value
CCC[C@@H](CCO)Nc1nc(N)nc2c(F)cccc12,Activity,Cynomolgus monkey [1],>10000 pg/mL
same,MEC,[2],0.25 µM
same,microsomal CLint at 1 µM,[3],8 µL/min/mg
same,Activity,Liver [4],22925 pg/g
same,Activity,Cynomolgus monkey [5],1490 pg/mL
same,fold change (FC),Cynomolgus monkey [6],65
same,Activity,[7],Active
same,Activity,[8],Active
same,fold change (FC),Cynomolgus monkey [9],55
same,Activity,Cynomolgus monkey [10],Non-Toxic
same,Activity,Plasma,Below limit of detection
same,Activity,Cynomolgus monkey [11],8195 pg/mL
same,CC50 at 6 h,[12],> 24 µM
same,Activity,Cynomolgus monkey [13],70 pg/mL
same,Cmax,[14],16 ng/mL
same,Activity,Liver [15],Below limit of detection
same,fold change (FC),Cynomolgus monkey [16],4.2
same,Activity,TK6,Non-Toxic
same,Activity,Liver [17],Below limit of detection
same,Activity,Liver [18],56615 pg/g
